# Test results reported in ChEMBL document CHEMBL2331538, “Identification of inhibitors against interaction between pro-inflammatory sPLA2-IIA protein and integrin αvβ3” (Bioorg Med Chem Lett, 2013).
# The source made the active and inactive calls. No cut-off for these calls is given here.
# Experiments:
# [1] = biological target: T1, Phospholipase A2, membrane associated (Homo sapiens) (UniProt P14555); assay: Inhibition of sPLA2-IIA (unknown origin)-integrin alphaVbeta3 interaction in human K562 cells pretreated for 30 mins to immobilized sPLA2 before adding cells by phosphatase assay relative to BSA; type: cell-based
# T1 sequence (whole entry): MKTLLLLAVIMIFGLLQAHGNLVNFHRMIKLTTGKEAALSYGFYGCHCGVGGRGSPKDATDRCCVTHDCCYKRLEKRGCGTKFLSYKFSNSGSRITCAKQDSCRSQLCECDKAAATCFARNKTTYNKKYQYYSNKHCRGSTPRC
# Method in brief: (§1)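 Wells coated with sPLA2-IIA and blocked with BSA were preincubated with compound (10 to 500 μM) for 30 min. Integrin αvβ3-transfected K562 erythroleukemia cells were then added for 1 h at 37 °C, and bound cells were quantified by phosphatase assay. IC50 and maximum inhibition were derived from dose-response experiments.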
# [2] = biological target: T2, Disintegrin and metalloproteinase domain-containing protein 15 (Homo sapiens) (UniProt Q13444); assay: Inhibition of ADAM15 (unknown origin)-integrin alphaVbeta3 interaction in human K562 cells pretreated at 200 uM for 30 mins to immobilized sPLA2 before adding cells by phosphatase assay; type: cell-based
# T2 sequence (whole entry): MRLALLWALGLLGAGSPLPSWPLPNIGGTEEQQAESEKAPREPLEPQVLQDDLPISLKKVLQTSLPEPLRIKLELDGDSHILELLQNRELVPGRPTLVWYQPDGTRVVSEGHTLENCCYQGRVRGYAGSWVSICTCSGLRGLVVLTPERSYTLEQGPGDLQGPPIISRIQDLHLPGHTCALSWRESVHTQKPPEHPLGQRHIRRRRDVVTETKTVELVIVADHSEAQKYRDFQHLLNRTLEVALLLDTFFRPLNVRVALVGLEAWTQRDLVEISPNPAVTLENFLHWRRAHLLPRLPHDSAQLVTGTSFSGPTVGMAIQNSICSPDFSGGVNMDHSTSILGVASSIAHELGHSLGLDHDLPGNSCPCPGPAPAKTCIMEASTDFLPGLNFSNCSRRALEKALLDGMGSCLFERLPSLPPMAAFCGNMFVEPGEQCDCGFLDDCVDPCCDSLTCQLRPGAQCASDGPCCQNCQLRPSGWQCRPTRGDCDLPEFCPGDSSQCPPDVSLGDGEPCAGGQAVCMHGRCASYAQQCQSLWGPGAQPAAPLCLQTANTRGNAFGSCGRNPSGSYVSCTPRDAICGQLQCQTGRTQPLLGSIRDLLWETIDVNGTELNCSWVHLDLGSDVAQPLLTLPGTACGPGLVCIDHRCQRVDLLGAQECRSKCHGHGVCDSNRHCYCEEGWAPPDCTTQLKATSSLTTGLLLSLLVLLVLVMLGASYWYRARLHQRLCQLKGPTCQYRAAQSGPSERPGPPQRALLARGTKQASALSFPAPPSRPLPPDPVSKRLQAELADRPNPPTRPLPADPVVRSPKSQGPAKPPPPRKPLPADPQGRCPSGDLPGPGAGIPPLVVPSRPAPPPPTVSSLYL
# Method in brief: (§2)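 Specificity adhesion assay using αvβ3-transfected K562 cells. Wells were coated with either ADAM15 or sPLA2-IIA and blocked with BSA. Compound was used at 200 μM. Adherent cells were quantified by phosphatase assay. Means ± S.E., n=3.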
# [3] = biological target: T1, Phospholipase A2, membrane associated (Homo sapiens); assay: Inhibition of sPLA2-IIA (unknown origin)-integrin alphaVbeta3 interaction in human K562 cells pretreated at 200 uM for 30 mins to immobilized sPLA2 before adding cells by phosphatase assay; type: cell-based; method in brief: as §2
# [4] = tested on: U-937; assay: Inhibition of sPLA2-IIA (unknown origin)-induced migration of human U937 cells after 20 hrs by chemotaxis assay
# [5] = biological target: T3, Phospholipase A2, membrane associated (Homo sapiens, UniProt P14555); assay: Inhibition of sPLA2-IIA (unknown origin)-integrin alphaVbeta3 interaction in human K562 cells pretreated for 30 mins to immobilized sPLA2 before adding cells by phosphatase assay; type: cell-based; method in brief: as §1
# T3 sequence (P14555 whole entry): T1 sequence (whole entry)
# [6] = biological target: T1, Phospholipase A2, membrane associated (Homo sapiens); assay: Inhibition of sPLA2-IIA (unknown origin)-induced migration of human U937 cells after 20 hrs by chemotaxis assay; type: cell-based; settings: U-937
# Method in brief: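 Modified Boyden chamber (Transwell) chemotaxis assay. The lower chamber held sPLA2-IIA (40 ng/ml) with compound (4 to 16 μM), and U937 monocytic cells were placed in the upper chamber for 20 h at 37 °C. Migrated cells were counted. Means ± SE, n=4.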
# [7] = tested on: U-937; assay: Inhibition of sPLA2-IIA R47E/R100E mutant (unknown origin)-induced migration of human U937 cells after 20 hrs by chemotaxis assay; type: cell-based
Structure (SMILES),Imax [1],further results
Cc1nc(NC(=O)c2ccccc2)sc1-c1cc(C(=O)NCC(=O)N[C@H](CCCNC(=N)N)C(=O)NCC(=O)N[C@H](CC(=O)O)C(=O)N[C@H](CC(=O)O)C(=O)N[C@H](CC(=O)O)C(=O)O)[nH]n1,93%,inhibition [2]: inactive; inhibition [3]: Active; inhibition [4]: inactive
Cc1nc(NC(=O)c2ccccc2)sc1-c1cc(C(=O)NCC(=O)N[C@H](CCCN=C(N)N)C(=O)NCC(=O)N[C@H](CC(=O)O)C(=O)N[C@H](CC(=O)O)C(=O)N[C@H](CC(=O)O)C(=O)O)[nH]n1,–,IC50 [5]: 71 µM
CC(C)[C@H](NC(=O)[C@@H]1CCCN1C(=O)[C@@H](CC(N)=O)NC(=O)[C@@H](CCCNC(=N)N)NC(=O)[C@H](CCCCN)NC(=O)[C@H](Cc1c[nH]c2ccccc12)NC(=O)c1csc(-c2ccccn2)n1)C(=O)O,< 30%,–
Cc1nc(NC(=O)c2ccccc2)sc1-c1cc(C(=O)O)[nH]n1,inactive,–
Cc1nc(NC(=O)c2ccccc2)sc1-c1cc(C(=O)NCC(=O)N[C@H](CCCNC(=N)N)C(=O)NCC(=O)N[C@H](CC(=O)O)C(=O)O)[nH]n1,87%,–
Cc1nc(NC(=O)c2ccccc2)sc1-c1cc(C(=O)NCC(=O)N[C@H](CCCN=C(N)N)C(=O)O)[nH]n1,–,IC50 [5]: 262 µM
N=C(N)NCCC[C@@H](NC(=O)c1csc(-c2ccccn2)n1)C(=O)N[C@@H](Cc1c[nH]c2ccccc12)C(=O)N[C@@H](CCC(=O)O)C(=O)N[C@H](Cc1ccccc1)C(=O)O,< 30%,–
CC[C@H](C)[C@H](NC(=O)[C@@H](CC(=O)O)NC(=O)[C@H](Cc1c[nH]c2ccccc12)NC(=O)[C@H](C)NC(=O)c1cc(-c2sc(NC(=O)c3ccccc3)nc2C)n[nH]1)C(=O)O,85%,inhibition [2]: inactive; inhibition [3]: Active; IC50 [5]: 20 µM; inhibition [6]: Dose-dependent effect; inhibition [7]: inactive
Cc1nc(NC(=O)c2ccccc2)sc1-c1cc(C(=O)NCC(=O)N[C@H](CCCN=C(N)N)C(=O)NCC(=O)N[C@H](CC(=O)O)C(=O)O)[nH]n1,–,IC50 [5]: 155 µM
Cc1nc(NC(=O)c2ccccc2)sc1-c1cc(C(=O)NCC(=O)N[C@H](CCCN=C(N)N)C(=O)NCC(=O)O)[nH]n1,–,IC50 [5]: 217 µM
C[C@H](NC(=O)[C@@H](CCCNC(=N)N)NC(=O)[C@@H](CC(N)=O)NC(=O)[C@@H](CCCNC(=N)N)NC(=O)[C@@H](Cc1ccccc1)NC(=O)c1ccc2nn3c(c2c1)OCc1cc(Cl)ccc1-3)C(=O)N[C@@H](Cc1ccc(O)cc1)C(=O)O,71%,IC50 [5]: 85 µM

# The next lines start with results.
Imax [1],Structure (SMILES),further results
98%,Cc1nc(NC(=O)c2ccccc2)sc1-c1cc(C(=O)NCC(=O)O)[nH]n1,–
< 30%,CC(C)[C@H](NC(=O)CC1NC(=O)NC1=O)C(=O)N[C@H](CC(N)=O)C(=O)N[C@@H](Cc1c[nH]c2ccccc12)C(=O)N1CCC[C@H]1C(=O)N[C@@H](CCC(N)=O)C(=O)N[C@@H](CCC(N)=O)C(=O)O (stereo partly specified),–
81%,Cc1nc(NC(=O)c2ccccc2)sc1-c1cc(C(=O)NCC(=O)N[C@H](CCCNC(=N)N)C(=O)NCC(=O)O)[nH]n1,–
inactive,N=C(N)NCCC[C@@H](NC(=O)CN)C(=O)NCC(=O)N[C@H](CC(=O)O)C(=O)N[C@H](CC(=O)O)C(=O)N[C@H](CC(=O)O)C(=O)O,–
inactive,Cc1nc(NC(=O)c2ccccc2)sc1-c1cc(C(=O)NCC(=O)N[C@H](CCCNC(=N)N)C(=O)NCC(=O)N[C@H](CC(=O)O)C(=O)N[C@H](CC(=O)O)C(=O)O)[nH]n1,–
inactive,Cc1nc(NC(=O)c2ccccc2)sc1-c1cc(C(=O)N[C@@H](C)C(=O)O)[nH]n1,–
< 30%,C[C@H](NC(=O)[C@H](CCCCN)NC(=O)[C@H](Cc1ccc(O)cc1)NC(=O)[C@H](Cc1cnc[nH]1)NC(=O)c1cnccn1)C(=O)N[C@H](CC(N)=O)C(=O)N[C@H](C(=O)O)[C@@H](C)O,–
inactive,Cc1nc(NC(=O)c2ccccc2)sc1-c1cc(C(=O)N[C@@H](C)C(=O)N[C@@H](Cc2c[nH]c3ccccc23)C(=O)O)[nH]n1,–
77%,Cc1nc(NC(=O)c2ccccc2)sc1-c1cc(C(=O)NCC(=O)N[C@H](CCCNC(=N)N)C(=O)O)[nH]n1,–
inactive,CC[C@H](C)[C@H](NC(=O)[C@@H](CC(=O)O)NC(=O)[C@H](Cc1c[nH]c2ccccc12)NC(=O)[C@H](C)N)C(=O)O,–
inactive,Cc1nc(NC(=O)c2ccccc2)sc1-c1cc(C(=O)N[C@@H](C)C(=O)N[C@@H](Cc2c[nH]c3ccccc23)C(=O)N[C@H](CC(=O)O)C(=O)O)[nH]n1,–
